Bioassay records as filed in PubChem BioAssay.
PAX8 reporter = inhibitors of PAX8-driven TPO luciferase reporter, primary screen, RMG-I cells, single concentration | SteadyGlo, 24 h | inhibition, % at 12.6 µM | 360,000 tested, 1.2% active | AID 652154, 2013;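 active = mean replicate inhibition at least 60% with every replicate also reaching 60%; inconclusive = only one of the two criteria is met; inactive = mean below 60% and not all replicates reaching 60%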;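 note: luciferase light reporting Pax8 driven TPO promoter activity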
EWS-Fli block = EWS/Fli-driven NR0B1 reporter inhibitors, primary screen, A673 cells, NR0B1 luciferase, luminescence, MLPCN library; viability-normalised; inhibition, % at 12.6 µM; 350,000 tested, 0.67% active;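 active = mean inhibition of at least 50% after viability correction, with every replicate also passing that limit; inconclusive = mean reaches 50% but only one of two replicates passes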;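 note: firefly luciferase signal divided by Alamar Blue viability fluorescence both relative to DMSO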
PGC1a acetyl inh = inhibitors of PGC1a acetylation signal, primary screen, cell-based, U2OS, AlphaScreen, inhibitor mode. AlphaScreen anti-acetyl-lysine; with virally co-expressed GCN5 acetyltransferase. inhibition, % at 15.6 µM. 350,000 tested, 0.17% active. AID 651687, 2012;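 active = every replicate shows inhibition of at least 40%; inconclusive = mean inhibition at least 40% but some replicate below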
FN deposition inh = inhibitors of fibronectin matrix deposition, primary screen, AH1F cells, Alexa488-fibronectin fluorescence, plate reader; inhibition, % at 12.6 µM; AH1F fibroblasts, overnight; AID 743247, 2014; 350,000 tested, 0.086% active;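 active = mean inhibition across replicates of 30% or more, regardless of how many single replicates reach that level; inconclusive = mean under 30% yet at least half of replicates reach 30%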
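Test system: AH1F fibroblast monolayer depositing Alexa488-labelled fibronectin into matrix. Input: 10000 cells per well. Technique: fluorescence, ex 485 nm, em 525 nm. Buffer or medium: DMEM plus 2% serum, read in PBS. Timing: 1 h cell adhesion before compound, then overnight fibronectin incubation. Compound: single dose, pinned. Read-out basis: inhibition from reduced deposited-fibronectin fluorescence.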
F508del corr = F508del CFTR correction, initial screen, CFBE line, single point; CFBE cells, YFP halide quenching; stimulated with forskolin plus potentiator P3; % fluorescence drop versus neutral controls; activity (quench increase), % at 7.58 µM; 350,000 tested, 0.36% active; AID 720511, 2013;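 active = mean added fluorescence quench of at least 8% versus neutral control, with both replicates also reaching 8%; inconclusive = only one of the mean or replicate conditions met; inactive = mean below 8% and not both replicates reaching 8%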;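 note: cells transiently co-express mutant CFTR-F508del with the halide-sensitive YFP; corrector assay measuring rescue of mutant channel to the surface after 24 h compound exposure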
HIV Env fusion = inhibitors of HIV-1 Env-driven cell-cell fusion, primary screen, HeLa-JRFL effector, CEM21 target cells, luciferase; 360,000 tested, 1.1% active; inhibition, % at 12.3 µM;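 active = mean replicate inhibition score of at least 50 and every replicate individually at or above 50; inconclusive = only one of the two criteria met; inactive = mean below 50 and not all replicates reaching 50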
COX5a expr inh = inhibitors of PGC-1a-driven COX5a expression, dose response, cell-based, C2C12 myotubes, RT-qPCR, cherry-picked samples. AID 743461, 2014. C2C12 myotubes PGC-1a adenovirus. maximal activity, %. shares compounds with PGC1a acetyl inh. 45 tested, under 10 active;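 active = fitted dose curve reaching 40% activity at or below the highest valid dose tested; inconclusive = flat fit between 30% and 70%, or an unusable fit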
AID743468 = change in PGC-1a target gene PDK4 expression, dose response, C2C12 myotubes, RT-qPCR, cherry-pick; shares compounds with PGC1a acetyl inh; PGC-1a adenovirus, PDK4 mRNA qPCR; PDK4 expression increase, % at 19.5 µM; 45 tested, under 10 active; AID 743468, 2014;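 active = fitted curve reaching a 40% PDK4 expression rise at or below the top valid tested dose; inconclusive = no clear call, values can overlap the other calls; inactive = the rest, including shifts the wrong way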
Of the large screens only hits and unclear results are named; the others gave an inactive call (follow-up assays come after a bar, where shown). An excerpt weighted towards active compounds, which were near 2.3% of everything screened.

COc1ccccc1C#Cc1ccc2c(c1)O[C@@H](CN(C)Cc1cccnc1)[C@H](C)CN([C@H](C)CO)S2(=O)=O	PAX8 reporter 84, PGC1a acetyl inh 43, F508del corr 8.2 (no result: FN deposition inh, HIV Env fusion) | COX5a expr inh inactive | AID743468 inconclusive
CCN1CCN(Cc2ccc(NC(=O)c3cc(NC(=O)c4cncc(-c5ccc(C#N)cc5)c4)cc(OC)c3)cc2C(F)(F)F)CC1	PAX8 reporter 108, PGC1a acetyl inh 86 | COX5a expr inh inactive | AID743468 inactive
C[C@H](CO)N1C[C@H](C)[C@H](CN(C)C(=O)c2ccncc2)Oc2cc(/C=C/c3ccccc3)ccc2S1(=O)=O	none (no result: PAX8 reporter, FN deposition inh)
CCOc1cc(CNC2CCCC2)cc(Cl)c1OCc1ccc(F)cc1	PGC1a acetyl inh 78 (no result: PAX8 reporter, EWS-Fli block, FN deposition inh, F508del corr, HIV Env fusion) | COX5a expr inh inactive | AID743468 inactive
COc1ccccc1-c1ccc([C@@H]2[C@@H]3CN(S(=O)(=O)c4ccc(-c5ccccc5)cc4)C[C@H]2N3)cc1	PAX8 reporter 107 (no result: HIV Env fusion) | COX5a expr inh inactive | AID743468 inactive
Cc1ccccc1CSCc1nc(N)nc(Nc2ccccc2C)n1	none
Cc1ccc(S(=O)(=O)N(C)C[C@H]2OCCCC[C@H](C)Oc3ccc(NS(=O)(=O)c4cn(C)cn4)cc3C(=O)N([C@H](C)CO)C[C@H]2C)cc1	none
CO[C@H]1CN(C)C(=O)c2ccc(NC(=O)c3ccc(-c4ccccc4)cc3)cc2OC[C@H](C)NC[C@@H]1C	none (no result: EWS-Fli block, HIV Env fusion)
Cc1cccc(NC(=O)CNC(=O)Cn2ncc(Cl)c(Cl)c2=O)c1C	PGC1a acetyl inh inconclusive (no result: PAX8 reporter, EWS-Fli block, FN deposition inh, F508del corr, HIV Env fusion) | COX5a expr inh inactive | AID743468 inactive
CC[C@H](C)[C@H](NC(=O)c1ccc(Cl)cc1)C(=O)OCC(=O)c1ccc2c(c1)NC(=O)CO2	PGC1a acetyl inh inconclusive (no result: EWS-Fli block, F508del corr) | COX5a expr inh inactive | AID743468 inactive
CCCNC(=O)Nc1ccc2c(c1)C(=O)N(C)[C@H]1CC[C@@H](CC(=O)NCC3CCCCC3)O[C@H]1CO2	none
Cc1nc2ccccn2c1C(=O)/C=C/c1ccc(F)cc1	PGC1a acetyl inh inconclusive (no result: PAX8 reporter, EWS-Fli block, FN deposition inh, F508del corr, HIV Env fusion) | COX5a expr inh inactive | AID743468 inactive
COc1ccc(S(=O)(=O)N2CC[C@@H]3[C@H](CO)N(C)c4ccc(-c5ccccc5F)cc4[C@@H]32)cc1	none (no result: HIV Env fusion)
COc1ccc(CN(C)C[C@@H]2Oc3c(NC(=O)C4CCOCC4)cccc3C(=O)N([C@@H](C)CO)C[C@H]2C)cc1	none (no result: FN deposition inh, HIV Env fusion)
